Key:
[1] = species: Rattus norvegicus; test: Ratio of regional brain distribution of [18F]-ACF radiolabeled compound in rat cortex to that of cerebellum after 120 min; type: ADME, organism-based; details: in vivo, 2 h
In short: (§1)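 Rats, three per time point, given 30 μCi tracer in 0.2 mL saline into femoral vein under ether anesthesia; killed at 2, 30, 60, 120 or 240 min. Cortex, striatum, hippocampus, cerebellum, hypothalamus and rest of brain dissected, weighed, counted; % dose/g against diluted initial dose, then each region divided by cerebellum. Average of three rats ± SD.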

[2] = test system: Rattus norvegicus; test: Effect of pretreatment with (+)-McN5652 with a dose of 2 mg/kg (i.v.) on specific binding of [18F]ACF in rat brain hippocampus; type: ADME, organism-based; set-up: dose 2 mg/kg, route intravenous; details: in vivo, iv
In short: (§2)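 Rats pretreated iv with drug (2 mg/kg) or saline 5 min before iv [18F]ACF (50 μCi). Sacrificed 1 h after tracer. Brain regions were dissected, weighed and counted, and % dose/g was calculated against a diluted initial dose. Drug-treated rats were compared with saline controls by ANOVA/Dunnett's test (p<0.05). Three rats per point, average ± SD.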

[3] = species: Rattus norvegicus; test: Regional brain distribution of [18F]-ACF radiolabeled compound in rat cerebellum after 240 min; type: ADME, organism-based; details: in vivo, 4 h
In short: (§3)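 Rats (three per group) under ether anesthesia got 30 μCi tracer in 0.2 mL saline into the femoral vein and were killed by cardiac excision at the stated time. Cortex, striatum, hippocampus, cerebellum, hypothalamus and the rest of brain were dissected, weighed and gamma counted. %dose/g was taken against counts of a diluted initial dose. Regional ratios are each region's %dose/g over cerebellum's. Mean ± SD.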

[4] = species: Rattus norvegicus; test: Organ distribution of [18F]ACF radiolabeled compound in rat blood after 240 min; type: ADME, organism-based; details: in vivo, 4 h
In short: (§4)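 Rats, three per time point, under ether anesthesia; 30 μCi tracer in 0.2 mL saline injected into femoral vein. Sacrificed by cardiac excision under ether at 2, 30, 60, 120 or 240 min. Organs removed, weighed and counted; % dose/organ calculated against counts of 1% of initial dose counted at the same time. Average of three rats ± SD.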

[5] = species: Rattus norvegicus; test: Organ distribution of [18F]ACF radiolabeled compound in rat bone after 60 min; type: ADME, organism-based, Bone element; details: in vivo, 1 h; in short: as §4
[6] = test system: Rattus norvegicus; test: Effect of pretreatment with methylphenidate with a dose of 2 mg/kg (i.v.) on specific binding of [18F]ACF in rat brain hippocampus; type: ADME, organism-based; set-up: dose 2 mg/kg, route intravenous; details: in vivo, iv; in short: as §2
[7] = species: Rattus norvegicus; test: Organ distribution of [18F]-ACF radiolabeled compound in rat lung after 60 min; type: ADME, organism-based; details: in vivo, 1 h
In short: (§5)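 Under ether anesthesia, 30 μCi no-carrier-added tracer in 0.2 mL saline injected into the femoral vein. Rats killed by cardiac excision at the stated time. Organs were removed, weighed and counted; % dose/organ was calculated against counts of a 1% initial-dose standard. Three rats per time, average ± SD.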

[8] = species: Rattus norvegicus; test: Organ distribution of [18F]ACF radiolabeled compound in rat lung after 120 min; type: ADME, organism-based; details: in vivo, 2 h; in short: as §4
[9] = species: Rattus norvegicus; test: Regional brain distribution of [18F]-ACF radiolabeled compound in rat remainder (rest of brain) after 60 min; type: ADME, organism-based; details: in vivo, 1 h; in short: as §3
[10] = species: Rattus norvegicus; test: Regional brain distribution of [18F]ACF radiolabeled compound in rat hypothalamus after 60 min; type: ADME, organism-based; details: in vivo, 1 h; in short: as §3
[11] = species: Rattus norvegicus; test: Regional brain distribution of [18F]-ACF radiolabeled compound in rat hippocampus after 30 min; type: ADME, organism-based; details: in vivo, 0.5 h; in short: as §3
[12] = species: Rattus norvegicus; test: Ratio of regional brain distribution of [18F]-ACF radiolabeled compound in rat cerebellum to that of cerebellum after 120 min; type: ADME, organism-based; details: in vivo, 2 h; in short: as §1
[13] = species: Rattus norvegicus; test: Organ distribution of [18F]-ACF radiolabeled compound in rat muscle after 120 min; type: ADME, organism-based, Muscle tissue; details: in vivo, 2 h; in short: as §5
[14] = species: Rattus norvegicus; test: Ratio of regional brain distribution of [18F]-ACF radiolabeled compound in rat remainder to that of cerebellum after 120 min; type: ADME, organism-based; details: in vivo, 2 h; in short: as §3
[15] = species: Rattus norvegicus; test: Organ distribution of [18F]-ACF radiolabeled compound in rat bone after 240 min; type: ADME, organism-based, Bone element; details: in vivo, 4 h; in short: as §5
[16] = test system: Rattus norvegicus; test: Effect of pretreatment with methylphenidate with a dose of 2 mg/kg (i.v.) on specific binding of [18F]-ACF in rat brain striatum; type: ADME, organism-based; set-up: dose 2 mg/kg, route intravenous; details: in vivo, iv; in short: as §2
[17] = species: Rattus norvegicus; test: Organ distribution of [18F]-ACF radiolabeled compound in rat skin after 30 min; type: ADME, organism-based; details: in vivo, 0.5 h; in short: as §5
[18] = species: Rattus norvegicus; test: Regional brain distribution of [18F]ACF radiolabeled compound in rat cerebellum after 120 min; type: ADME, organism-based; details: in vivo, 2 h; in short: as §3
[19] = test system: Rattus norvegicus; test: Ratio of effect of pretreatment with methylphenidate with a dose of 2 mg/kg (i.v.) on specific binding of [18F]ACF in rat brain cerebellum to that of cerebellum; type: ADME, organism-based; set-up: dose 2 mg/kg, route intravenous; details: in vivo, iv
In short: (§6)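 Rats (three per point) pretreated iv with competing drug at 2 mg/kg or saline (control) 5 min before iv [18F]ACF (50 μCi). At 1 h post tracer, brain regions (cortex, striatum, hippocampus, cerebellum, hypothalamus, remainder) dissected, weighed, counted as % dose/g and expressed as ratio to cerebellum. Average ± SD; ANOVA with Dunnett's test vs saline controls, p < 0.05.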

[20] = test system: Rattus norvegicus; test: Ratio of effect of pretreatment with nisoxatine with a dose of 2 mg/kg (i.v.) on specific binding of [18F]ACF in rat brain hypothalamus to that of cerebellum; type: ADME, organism-based; set-up: dose 2 mg/kg, route intravenous; details: in vivo, iv; in short: as §6
[21] = species: Rattus norvegicus; test: Organ distribution of [18F]ACF radiolabeled compound in rat blood after 2 min; type: ADME, organism-based; details: in vivo; in short: as §4
[22] = species: Rattus norvegicus; test: Organ distribution of [18F]-ACF radiolabeled compound in rat liver after 60 min; type: ADME, organism-based; details: in vivo, 1 h; in short: as §5
[23] = test system: Rattus norvegicus; test: Effect of pretreatment with nisoxatine with a dose of 2 mg/kg (i.v.) on specific binding of [18F]ACF in rat brain hypothalamus; type: ADME, organism-based; set-up: dose 2 mg/kg, route intravenous; details: in vivo, iv; in short: as §2
[24] = species: Rattus norvegicus; test: Organ distribution of [18F]-ACF radiolabeled compound in rat lung after 30 min; type: ADME, organism-based; details: in vivo, 0.5 h; in short: as §5
[25] = test system: Rattus norvegicus; test: Ratio of effect of pretreatment with methylphenidate with a dose of 2 mg/kg (i.v.) on specific binding of [18F]ACF in rat brain hippocampus to that of cerebellum; type: ADME, organism-based; set-up: dose 2 mg/kg, route intravenous; details: in vivo, iv; in short: as §6
[26] = species: Rattus norvegicus; test: Ratio of regional brain distribution of [18F]ACF radiolabeled compound in rat hypothalamus to that of cerebellum after 240 min; type: ADME, organism-based; details: in vivo, 4 h; in short: as §3
[27] = test system: Rattus norvegicus; test: Effect of pretreatment with (+)-McN5652 with a dose of 2 mg/kg (i.v.) on specific binding of [18F]ACF in rat brain hypothalamus; type: ADME, organism-based; set-up: dose 2 mg/kg, route intravenous; details: in vivo, iv; in short: as §2
[28] = species: Rattus norvegicus; test: Ratio of regional brain distribution of [18F]-ACF radiolabeled compound in rat striatum to that of cerebellum after 240 min; type: ADME, organism-based; details: in vivo, 4 h; in short: as §3
[29] = species: Rattus norvegicus; test: Organ distribution of [18F]ACF radiolabeled compound in rat spleen after 2 min; type: ADME, organism-based; details: in vivo; in short: as §4
[30] = species: Rattus norvegicus; test: Ratio of regional brain distribution of [18F]ACF radiolabeled compound in rat remainder to that of cerebellum after 60 min; type: ADME, organism-based; details: in vivo, 1 h; in short: as §3
[31] = species: Rattus norvegicus; test: Regional brain distribution of [18F]ACF radiolabeled compound in rat striatum after 60 min; type: ADME, organism-based; details: in vivo, 1 h
In short: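 Rats, three per group, under ether anaesthesia, given 30 μCi no-carrier-added tracer in 0.2 mL saline into the femoral vein. They were killed at the stated time by cardiac excision under ether. Striatum and other brain regions were dissected, weighed and counted. %dose/g was calculated against counts of 1% of the injected dose, as mean ± SD of three rats.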

[32] = species: Rattus norvegicus; test: Regional brain distribution of [18F]-ACF radiolabeled compound in rat cortex after 2 min; type: ADME, organism-based; details: in vivo; in short: as §3
[33] = species: Rattus norvegicus; test: Ratio of regional brain distribution of [18F]-ACF radiolabeled compound in rat remainder to that of cerebellum after 30 min; type: ADME, organism-based; details: in vivo, 0.5 h; in short: as §3
[34] = species: Rattus norvegicus; test: Regional brain distribution of [18F]-ACF radiolabeled compound in rat hypothalamus after 240 min; type: ADME, organism-based; details: in vivo, 4 h; in short: as §3
[35] = species: Rattus norvegicus; test: Organ distribution of [18F]-ACF radiolabeled compound in rat heart after 240 min; type: ADME, organism-based; details: in vivo, 4 h; in short: as §5

## CN(C)Cc1ccccc1Sc1cc(F)c(Cl)cc1N
[1]
  Ratio: 1.77
[2]
  Dose/g: 0.34%
[3]
  Dose/g: 0.02%
[4]
  Dose/g: 2.33 % dose/organ
[5]
  Dose/g: 0.08 % dose/organ
[6]
  Dose/g: 0.43%
[7]
  Dose/g: 0.73 % dose/organ
[8]
  Dose/g: 0.32 % dose/organ
[9]
  Dose/g: 0.39%
[10]
  Dose/g: 0.54%
[11]
  Dose/g: 0.7%
[12]
  Ratio: 1
[13]
  Dose/g: 4.02 % dose/organ
[14]
  Ratio: 2.34
[15]
  Dose/g: 0.27 % dose/organ
[16]
  Dose/g: 0.47%
[17]
  Dose/g: 6.51 % dose/organ
[18]
  Dose/g: 0.05%
[19]
  Ratio: 1
[20]
  Ratio: 2.89
[21]
  Dose/g: 6.56 % dose/organ
[22]
  Dose/g: 10.3 % dose/organ
[23]
  Dose/g: 0.55%
[24]
  Dose/g: 1.76 % dose/organ
[25]
  Ratio: 2.5
[26]
  Ratio: 2.37
[27]
  Dose/g: 0.24%
[28]
  Ratio: 2.35
[29]
  Dose/g: 0.64 % dose/organ
[30]
  Ratio: 2.56
[31]
  Dose/g: 0.45%
[32]
  Dose/g: 2.31%
[33]
  Ratio: 1.8
[34]
  Dose/g: 0.05%
[35]
  Dose/g: 0.04 % dose/organ

From ChEMBL document CHEMBL1136006, “New PET imaging agent for the serotonin transporter: [(18)F]ACF (2-[(2-amino-4-chloro-5-fluorophenyl)thio]-N,N-dimethyl-benzenmethanamine)” (J Med Chem, 2002)
